Data taken from ChEMBL document CHEMBL1121766, “Chemical modification of aminoglycosides. 3. Synthesis of 2"-deoxykanamycins from neamine” (1981).
In brackets after ≈: the same amount, converted by molar mass.

Experiments:
[1] = system: Pseudomonas aeruginosa; experiment: Compound was tested in vitro for antibacterial activity against Pseudomonas aeruginosa UC 3680; assay type: functional
Method in brief: (§1)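 MIC by microplate broth dilution: serial twofold dilutions of antibiotic in brain-heart infusion broth, each well inoculated with standardized cell suspension to ~10^5 viable cells per mL of drug-supplemented medium. Incubated 37 °C for 20 h; MIC read as lowest concentration inhibiting visible growth.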

[2] = system: Enterococcus faecalis; experiment: Compound was tested in vitro for antibacterial activity against Streptococcus faecalis UC 694; assay type: functional; method in brief: as §1
[3] = system: Pseudomonas aeruginosa; experiment: Compound was tested in vitro for antibacterial activity against Pseudomonas aeruginosa UC 95; assay type: functional; method in brief: as §1
[4] = system: Salmonella typhi; experiment: Compound was tested in vitro for antibacterial activity against Salmonella typhi UC 215; assay type: functional, Salmonella enterica subsp. enterica serovar Typhi; conditions: Salmonella enterica
Method in brief: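 Microplate broth dilution: serial twofold antibiotic dilutions in brain-heart infusion broth, inoculated with a standardized cell suspension to a final ~10^5 viable cells per mL. Incubated 37 °C for 20 h. MIC read as the lowest concentration that inhibited visible growth.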

[5] = system: Proteus vulgaris; experiment: Compound was tested in vitro for antibacterial activity against Proteus vulgaris UC 93; assay type: functional; method in brief: as §1
[6] = system: Pseudomonas aeruginosa; experiment: Compound was tested in vitro for antibacterial activity against Pseudomonas aeruginosa UC 3679; assay type: functional; method in brief: as §1
[7] = system: Klebsiella pneumoniae; experiment: Compound was tested in vitro for antibacterial activity against Klebsiella pneumoniae UC 58; assay type: functional; method in brief: as §1
[8] = system: Pseudomonas aeruginosa; experiment: Compound was tested in vitro for antibacterial activity against Pseudomonas aeruginosa UC 6436; assay type: functional; method in brief: as §1
[9] = system: Staphylococcus aureus; experiment: Compound was tested in vitro for antibacterial activity against Staphylococcus aureus UC76; assay type: functional; method in brief: as §1
[10] = system: Streptococcus pyogenes; experiment: Compound was tested in vitro for antibacterial activity against Streptococcus pyogenes UC 152; assay type: functional; method in brief: as §1
[11] = Compound was tested in vitro for antibacterial activity against Salmonella schottmuelleri UC 126; assay type: functional; method in brief: as §1
[12] = system: Escherichia coli; experiment: Compound was tested in vitro for antibacterial activity against Escherichia coli UC 45; assay type: functional; method in brief: as §1
[13] = system: Pseudomonas aeruginosa; experiment: Compound was tested in vitro for antibacterial activity against Pseudomonas aeruginosa UC 3681; assay type: functional; method in brief: as §1
[14] = system: Pseudomonas aeruginosa; experiment: Compound was tested in vitro for antibacterial activity against Pseudomonas aeruginosa UC 3683; assay type: functional; method in brief: as §1
[15] = system: Streptococcus pneumoniae; experiment: Compound was tested in vitro for antibacterial activity against Streptococcus pneumoniae UC 41; assay type: functional; method in brief: as §1
[16] = system: Pseudomonas aeruginosa; experiment: Compound was tested in vitro for antibacterial activity against Pseudomonas aeruginosa UC 3682; assay type: functional; method in brief: as §1
[17] = system: Proteus mirabilis; experiment: Compound was tested in vitro for antibacterial activity against Proteus mirabilis UC 6671; assay type: functional; method in brief: as §1
[18] = system: Serratia marcescens; experiment: Compound was tested in vitro for antibacterial activity against Serratia marcescens UC 131; assay type: functional; method in brief: as §1

Row | Structure (SMILES) | MIC [1] | MIC [2] | MIC [3] | MIC ([3]; Pseudomonas aeruginosa, read-out: MIC) | MIC [4] | MIC [5] | MIC [6] | MIC [7] | MIC [8] | MIC [9] | MIC [10] | MIC [11] | MIC [12] | MIC [13] | MIC [14] | MIC [15] | MIC [16] | MIC [17] | MIC [18]
1 | NCC1CCC(N)C(OC2C(N)CC(N)C(OC3CC(N)C(O)C(CO)O3)C2O)O1 (stereo not drawn) | 7.8 µg/mL (≈ 17.9 µM) | 250 µg/mL (≈ 574 µM) | 7.8 µg/mL (≈ 17.9 µM) | 15.6 µg/mL (≈ 35.8 µM) | 15.6 µg/mL (≈ 35.8 µM) | 31.2 µg/mL (≈ 71.6 µM) | 7.8 µg/mL (≈ 17.9 µM) | 3.9 µg/mL (≈ 8.95 µM) | > 125 µg/mL | < 1 µg/mL | 7.8 µg/mL (≈ 17.9 µM) | 15.6 µg/mL (≈ 35.8 µM) | 62.5 µg/mL (≈ 144 µM) | 15.6 µg/mL (≈ 35.8 µM) | 7.8 µg/mL (≈ 17.9 µM) | 250 µg/mL (≈ 574 µM) | 15.6 µg/mL (≈ 35.8 µM) | 62.5 µg/mL (≈ 144 µM) | 15.6 µg/mL (≈ 35.8 µM)
2 | NCC1OC(OC2C(N)CC(N)C(OC3CC(N)C(O)C(CO)O3)C2O)C(N)C(O)C1O (stereo not drawn) |  | 1000 µg/mL (≈ 2140 µM) |  |  |  |  |  | 3.9 µg/mL (≈ 8.34 µM) |  | 3.9 µg/mL (≈ 8.34 µM) | 15.6 µg/mL (≈ 33.4 µM) | 15.6 µg/mL (≈ 33.4 µM) | 31.2 µg/mL (≈ 66.7 µM) |  |  | 500 µg/mL (≈ 1070 µM) |  | 62.5 µg/mL (≈ 134 µM) | 31.2 µg/mL (≈ 66.7 µM)
